Series [1] has as its system Mus musculus. Description: Toxicity in C3D2F1/J mouse allografted with mouse L1210 cells assessed as body weight change at 50 mg/kg, ip qd administered for 5 days measured on day 8 (reference value: 1.81 +/- 0.79 g). It counts as organism-based. Set-up: dose 50 mg/kg, route intraperitoneal. The conditions noted are these: in vivo, 120 h.
Series [2] has as its system Mus musculus. Nature of the series: Toxicity in C3D2F1/J mouse allografted with mouse L1210 cells assessed as body weight change at 25 mg/kg, ip qd administered for 5 days measured on day 8 (reference value: 1.81 +/- 0.79 g). Set-up: dose 25 mg/kg, route intraperitoneal. The conditions noted are these: in vivo, 120 h. It counts as organism-based.
In series [3] the test system is L1210. Nature of the series: Antitumor activity against mouse L1210 cells allografted in C3D2F1/J mouse assessed as increase in life span at 25 mg/kg, ip qd administered for 5 days relative to control. It counts as functional. Particulars: 120 h, route intraperitoneal.
Series [4] deals with L1210. Nature of the series: Antitumor activity against mouse L1210 cells allografted in C3D2F1/J mouse assessed as median survival time at 50 mg/kg, ip qd administered for 5 days (reference value: 9 days). The conditions noted are these: route intraperitoneal. The series is classed as functional.
In series [5] the test system is L1210. Description: Cytotoxicity against mouse L1210 cells assessed as growth inhibition measured at 72 hrs by trypan blue exclusion assay. The series is classed as functional. The conditions noted are these: L1210, 72 h, read-out: ED50 (the source's name). The method, boiled down: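 L1210 mouse lymphoid leukemia cells seeded at 2–3 × 10⁵ cells/mL in RPMI 1640 + 10% fetal calf serum with compound (from Me2SO stock, final Me2SO 0.5%, compound 100 μM or lower). Viable cells counted by 0.05% Trypan blue exclusion in a hemocytometer at 24, 48, 72 h. Treated/untreated density ratio. ED50 at 72 h interpolated from response curves of three separate experiments.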

Series [6] is described as follows: Drug degradation assessed as compound hydrolysis at 5 umol at pH 4.8 at 25 degC after 24 hrs by UV analysis in presence of wheat germ acid phosphatase. The series is classed as physicochemical. The conditions noted are these: read-out: Drug degradation. The method, boiled down:
(§1)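 5 μmol conjugate in NaOAc buffer (pH 4.8) with 3 mg crude wheat germ acid phosphatase, 0.5 mL total, held at 25 °C for 24 h. Products were separated by paper chromatography against authentic markers.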

Series [7] concerns L1210. Nature of the series: Antitumor activity against mouse L1210 cells allografted in C3D2F1/J mouse assessed as median survival time at 75 mg/kg, ip qd administered for 5 days (reference value: 9 days). It counts as functional. Particulars: route intraperitoneal.
The nature of series [8]: Drug degradation in baboon plasma at 5 umol at 37 degC after 24 hrs by UV analysis. It counts as ADME, cell-free. The conditions noted are these: papio anubis, read-out: Drug degradation. The method, boiled down:
(§2)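 5 μmol conjugate in 0.5 mL fresh baboon plasma, incubated at 37 °C for 24 h. Intact conjugate and products were separated by paper chromatography with authentic markers.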

Series [9] relates to L1210. Description: Antitumor activity against mouse L1210 cells allografted in C3D2F1/J mouse assessed as increase in life span at 75 mg/kg, ip qd administered for 5 days relative to control. The series is classed as functional. Particulars: 120 h, route intraperitoneal.
Series [10] is described as follows: Drug degradation assessed as ara-C formation at 5 umol at pH 9 after 24 hrs by UV analysis in presence of Crotalus adamanteus 5'-nucleotidase. The series is classed as physicochemical. Particulars: buffer, pH 9, 24 h. An outline of the steps: (§3)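 Crude Crotalus adamanteus venom: 5 μmol conjugate in Tris-HCl buffer (pH 8.8) with 2.5 mg venom, 0.5 mL total, incubated 37 °C for 24 h. Products were resolved by paper chromatography alongside authentic markers.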

The subject of series [11] is Mus musculus. Description: Toxicity in C3D2F1/J mouse allografted with mouse L1210 cells assessed as body weight change at 100 mg/kg, ip qd administered for 5 days measured on day 8 (reference value: 1.81 +/- 0.79 g). Set-up: dose 100 mg/kg, route intraperitoneal. Particulars: in vivo, 120 h. The series is classed as organism-based.
Series [12] in a line: Hydrolytic stability of the compound at 5 umol at pH 8 at 25 degC after 24 hrs by UV analysis in presence of bacterial alkaline phosphatase. It counts as physicochemical. Particulars: isolated protein, pH 8, 24 h. The method, boiled down: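 5 μmol conjugate in Tris-HCl (pH 8.0) with bacterial alkaline phosphatase suspension, 0.5 mL total, incubated at 25 °C for 24 h. Paper chromatography against authentic markers.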

Series [13] deals with L1210. Nature of the series: Antitumor activity against mouse L1210 cells allografted in C3D2F1/J mouse assessed as increase in life span at 100 mg/kg, ip qd administered for 5 days relative to control. The series is classed as functional. The conditions noted are these: 120 h, route intraperitoneal.
The subject of series [14] is Mus musculus. Description: Toxicity in C3D2F1/J mouse allografted with mouse L1210 cells assessed as body weight change at 75 mg/kg, ip qd administered for 5 days measured on day 8 (reference value: 1.81 +/- 0.79 g). Set-up: dose 75 mg/kg, route intraperitoneal. The conditions noted are these: in vivo, 120 h. The series is classed as organism-based.
A short description of series [15]: Metabolic stability in baboon plasma assessed as remaining compound level at 5 umol at 37 degC after 24 hrs by UV analysis. It counts as ADME, cell-free. The conditions noted are these: papio anubis, read-out: Stability. The method, boiled down:
as §2

Series [16] relates to L1210. Description: Antitumor activity against mouse L1210 cells allografted in C3D2F1/J mouse assessed as median survival time at 25 mg/kg, ip qd administered for 5 days (reference value: 9 days). Particulars: route intraperitoneal. The series is classed as functional.
Series [17] deals with L1210. Nature of the series: Antitumor activity against mouse L1210 cells allografted in C3D2F1/J mouse assessed as increase in life span at 50 mg/kg, ip qd administered for 5 days relative to control. The series is classed as functional. Particulars: 120 h, route intraperitoneal.
In series [18] the test system is L1210. Nature of the series: Antitumor activity against mouse L1210 cells allografted in C3D2F1/J mouse assessed as median survival time at 100 mg/kg, ip qd administered for 5 days (reference value: 9 days). The series is classed as functional. Particulars: route intraperitoneal.
Series [19] is described as follows: Drug degradation assessed as steroid formation at 5 umol at pH 9 after 24 hrs by UV analysis in presence of Crotalus adamanteus 5'-nucleotidase. It counts as physicochemical. Particulars: buffer, pH 9, 24 h. An outline of the steps:
as §3

Series [20] can be described thus: Hydrolytic stability of the compound assessed as remaining compound level at 5 umol at pH 4.8 at 25 degC after 24 hrs by UV analysis in presence of wheat germ acid phosphatase. The series is classed as physicochemical. Particulars: read-out: Stability. An outline of the steps: as §1
Series [21] concerns Mus musculus. Nature of the series: Toxicity in C3D2F1/J mouse allografted with mouse L1210 cells assessed as body weight change at 27 mg/kg, ip qd administered for 5 days measured on day 8 (reference value: 1.81 +/- 0.79 g). Particulars: in vivo, 120 h. It counts as organism-based. Set-up: dose 27 mg/kg, route intraperitoneal.
The subject of series [22] is L1210. Description: Antitumor activity against mouse L1210 cells allografted in C3D2F1/J mouse assessed as median survival time at 27 mg/kg, ip qd administered for 5 days (reference value: 10 days). Particulars: route intraperitoneal. The series is classed as functional.
Series [23] relates to L1210. Description: Antitumor activity against mouse L1210 cells allografted in C3D2F1/J mouse assessed as increase in life span at 27 mg/kg, ip qd administered for 5 days relative to control. The conditions noted are these: 120 h, route intraperitoneal. The series is classed as functional.

On to `C[C@]12C=CC(=O)C=C1CC[C@@H]1[C@@H]2[C@@H](O)C[C@@]2(C)[C@H]1CC[C@]2(O)C(=O)CO[P+]([O-])(O)OC[C@H]1O[C@@H](n2ccc(N)nc2=O)[C@@H](O)[C@@H]1O` (some centres undefined), for which the Activity in series [1] is -0.28 g; in series [2], -0.07 g; in [11], -1.5 g; in series [14] it was -0.71 g. Also, the ILS at 25 mg/kg in series [3] came to 72.7%. In addition, the MST in series [4] was 17 days; in [7] it was 16 days; in [16], 15.5 days; in series [18], 10.5 days. The EC50 in series [5] worked out at 50 nM. The metabolised at 24 h, 5 umol in [6] is 86%; in series [8], 39%. In series [9], the ILS at 75 mg/kg came to 77.8%. Besides, the Drug degradation in series [10] and in [19] was 50% throughout. Besides, the Stability entry in series [12] is reported as “Stable”. The ILS at 100 mg/kg in series [13] came out at 16.7%. Also, the remaining at 24 h, 5 umol in series [15] turned out to be 44%; in series [20], 8%. The ILS at 50 mg/kg in series [17] was 88.9%.
For `C[C@]12C=CC(=O)C=C1CC[C@@H]1[C@@H]2C(=O)C[C@@]2(C)[C@H]1CC[C@]2(O)C(=O)CO[P+]([O-])(O)OC[C@H]1O[C@@H](n2ccc(N)nc2=O)[C@@H](O)[C@@H]1O` (some centres undefined), the Activity is -0.3 g in series [1], -0.14 g in [2], -1.5 g in [11] and -0.75 g in series [14]. The ILS at 25 mg/kg in series [3] is 61.1%. The MST in series [4] was determined as 18 days; in series [7], 14 days; in [16], 14.5 days; in series [18], 10 days. Also, in [5], the EC50 came out at 500 nM. Besides, the metabolised at 24 h, 5 umol was 88% in series [6] and 15% in [8]. Moreover, the ILS at 75 mg/kg in series [9] amounted to 55.6%. Moreover, the Drug degradation in [10] and in series [19] was 50% each time. The Stability result in [12] is “Stable”. The ILS at 100 mg/kg in [13] turned out to be 11.1%. The remaining at 24 h, 5 umol came out at 74% in series [15] and 7% in series [20]. Also, in series [17], the ILS at 50 mg/kg was 100%.
Take `C[C@]12C=CC(=O)C=C1CC[C@@H]1[C@@H]2[C@@H](O)C[C@@]2(C)[C@H]1CC[C@]2(O)C(=O)CO` [PREDNISOLONE]: the Activity in series [21] is on record as -0.85 g. In series [5], the EC50 stood at 100000 nM. In [22], the MST came out at 9.5 days. Further, the ILS at 27 mg/kg in series [23] was -5%.

For the origin of these results see ChEMBL document CHEMBL3244344, “Nucleoside conjugates as potential antitumor agents. 2. Synthesis and biological activity of 1-(beta-D-arabinofuranosyl)cytosine conjugates of prednisolone and prednisone” (J Med Chem, 1979).
